Experimental data taken from ChEMBL document CHEMBL3393024, “Multidrug resistance-reversal effects of resin glycosides from Dichondra repens” (Bioorg Med Chem Lett, 2015).

Experiments:
[1] = Cytotoxicity against human KB/VCR cells at 25 uM after 72 hrs by SRB method; assay type: functional
Outline: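 Test sample was given alone at 25 µM, and cytotoxicity was expressed as percent inhibition ratio.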

[2] = Resistance factor, ratio of vincristine IC50 to vincristine IC50 in presence of compound for human KB/VCR cells; assay type: functional
Outline: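 Vincristine was serially diluted from 0.125 to 1 µM and tested with or without 25 µM test sample. Resistance factor is the vincristine IC50 alone divided by the vincristine IC50 with sample.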

[3] = Cytotoxicity against human KB/VCR cells at 10 uM after 72 hrs by SRB method; assay type: functional
[4] = Cytotoxicity against human KB/VCR cells after 72 hrs by SRB method; assay type: functional, cell-based

Structure (SMILES)	inhibition at 25 µM [1]	Ratio IC50 [2]	inhibition at 10 µM [3]	IC50 [4]
CCCCC[C@@H](CCCCCCC[C@H](O)CC(=O)O)O[C@@H]1O[C@H](CO[C@@H]2O[C@@H](C)[C@H](O)[C@@H](O)[C@H]2OC(=O)[C@H](C)[C@@H](C)O)[C@@H](O)[C@H](O)[C@H]1O[C@@H]1O[C@H](CO)[C@@H](O[C@@H]2O[C@@H](C)[C@H](O)[C@@H](OC(=O)[C@H](C)[C@@H](C)O)[C@H]2O)[C@H](O)[C@H]1O	0.83%	1.32		
CCCCC[C@@H](CCCCCCCCCC(=O)O)O[C@@H]1O[C@H](CO[C@@H]2O[C@@H](C)[C@H](O)[C@@H](O)[C@H]2OC(=O)[C@H](C)[C@@H](C)O)[C@@H](O)[C@H](O)[C@H]1O[C@@H]1O[C@H](CO)[C@@H](O[C@@H]2O[C@@H](C)[C@H](O)[C@@H](OC(=O)[C@H](C)[C@@H](C)O)[C@H]2O)[C@H](O)[C@H]1O	2.52%	1.19		
CCCCC[C@H](O)CCCCCCCCCC(=O)O[C@H]1[C@H](O[C@H]2C(O)O[C@H](CO)[C@@H](O)[C@@H]2O)O[C@@H](C)[C@H](OC(=O)[C@H](C)[C@@H](C)O)[C@H]1O[C@@H]1O[C@@H](C)[C@H](O)[C@@H](O)[C@H]1O (some centres not stated)	1.35%	1.78		
CCC[C@H](O)CCCCCCCCCC(=O)O[C@H]1[C@H](O[C@H]2C(O)O[C@H](CO)[C@@H](O)[C@@H]2O)O[C@@H](C)[C@@H](OC(=O)[C@H](C)[C@@H](C)O)[C@H]1O[C@@H]1O[C@@H](C)[C@H](O)[C@@H](O)[C@H]1O (some centres not stated)	1.64%	1.03		
CCCCC[C@H](O)CCCCCCCC(=O)O[C@H]1[C@H](O[C@H]2C(O)O[C@H](COC(C)=O)[C@@H](O)[C@@H]2O)O[C@@H](C)[C@@H](OC(=O)[C@H](C)[C@@H](C)O)[C@H]1O[C@@H]1O[C@@H](C)[C@H](O)[C@@H](O)[C@H]1O (some centres not stated)	0.85%	1.36		
COc1ccc(CCN(C)CCCC(C#N)(c2ccc(OC)c(OC)c2)C(C)C)cc1OC (configuration not stated)			0.45%	
CC[C@]1(O)C[C@H]2CN(CCc3c([nH]c4ccccc34)[C@@](C(=O)OC)(c3cc4c(cc3OC)N(C=O)[C@H]3[C@@](O)(C(=O)OC)[C@H](OC(C)=O)[C@]5(CC)C=CCN6CC[C@]43[C@@H]65)C2)C1 [VINCRISTINE]				570 nM
